Rows were chosen to be rich in hits. Some 2.3% of all compounds tested hit in one or more screens of this group.
TbHK1 inh: Trypanosoma brucei hexokinase 1 inhibitors, primary screen, biochemical, G6PDH-coupled NADH absorbance, MLSCN library; 220,000 tested, 0.11% active; hexokinase 1 [Trypanosoma brucei]; inhibition, % at 10 µM; recombinant TbHK1, G6PDH-coupled NADH A340;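 active = inhibition of 50% or more in the single-dose primary screen; inactive = inhibition below 50%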
NPY-Y2 PAM-ag: NPY-Y2 potentiators or agonists, primary screen, cell-based | activation, % at 3.6 µM | cells expressing NPY-Y2, potentiator/agonist read-out | Neuropeptide Y receptor type 2 (Homo sapiens), P49146 | AID 1359, 2008 | 220,000 tested, 0.45% active; in the data active = activation above about 27%;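 also: cells stimulated with NPY near EC25 plus isoproterenol at EC100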
NPY Y2 blocker: NPY-Y2 receptor antagonists, primary screen, cell-based. NPY-Y2 expressing cells, antagonist mode. inhibition, % at 2.7 µM. 140,000 tested, 0.99% active
Calpain2 inh: inhibitors of pig calpain II, primary screen, biochemical, fluorogenic peptide substrate, 1536-well; 220,000 tested, 0.37% active; purified calpain II, 30 min; AID 1236, 2008; inhibition, % at 16 µM;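 active = inhibition above about 50%, limit read from the data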
NPY1 pot ag: NPY-Y1 receptor potentiators or agonists, primary screen, cell-based; 220,000 tested, 0.37% active; activation, % at 3.6 µM; NPY-Y1 expressing cells, potentiator/agonist activation; Neuropeptide Y receptor type 1 (Homo sapiens), P25929; in the data active = activation above about 33%, passing the limit was not always enough;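 also: cells stimulated with NPY at EC10 then isoproterenol at EC100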
Target sequence (P25929 whole entry, looked up): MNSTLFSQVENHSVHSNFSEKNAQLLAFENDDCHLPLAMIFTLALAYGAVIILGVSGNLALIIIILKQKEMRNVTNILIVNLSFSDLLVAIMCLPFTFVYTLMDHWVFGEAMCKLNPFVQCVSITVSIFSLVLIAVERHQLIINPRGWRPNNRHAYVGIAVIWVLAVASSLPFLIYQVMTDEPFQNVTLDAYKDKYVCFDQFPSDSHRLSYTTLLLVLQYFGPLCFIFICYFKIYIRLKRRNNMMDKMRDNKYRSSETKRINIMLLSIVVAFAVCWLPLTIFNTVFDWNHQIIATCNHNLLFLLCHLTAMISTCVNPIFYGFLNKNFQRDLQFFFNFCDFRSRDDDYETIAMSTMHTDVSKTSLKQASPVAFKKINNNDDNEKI
NPY Y1 blocker: NPY-Y1 receptor antagonists, primary screen, cell-based; HEK293-CNG Y1 cells, membrane potential fluorescence; NPY at EC95, then isoproterenol; inhibition, % at 3.6 µM; AID 1040, 2008; Neuropeptide Y receptor type 1 (Homo sapiens), P25929; 200,000 tested, 1% active;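 active = inhibition above the campaign mean inhibition of all tested compounds plus 3 SD, cut at about 20% in these data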
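System: HEK293 cells with Y1 receptor plus CNG channel / Probe or stimulus: NPY 25 nM then isoproterenol 1 µM plus Ro 20-1724 25 µM / Compound: one concentration, 3.6 µM, in 0.4% DMSO / Schedule: compound incubation 1 h at room temperature, readout 45 min post-stimulation / Measured by: membrane potential fluorescence / Read-out: % inhibition of NPY effect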
NPY1 antag conf: NPY-Y1 receptor antagonists, retest of hits, confirmation, HEK293-CNG cells, membrane potential fluorescence, triplicate | shares compounds with NPY Y1 blocker | cAMP; NPY challenge against isoproterenol-raised cAMP | AID 1254, 2008 | 1,200 tested, 21% active | inhibition, % at 3.6 µM; in the data active = inhibition above about 20%
NPY2 antag ctr: NPY-Y2 receptor antagonists, selectivity check, confirmation, counter-screen for NPY-Y1 antagonist project, HEK293-CNG cells, membrane potential fluorescence, triplicate. shares compounds with NPY Y1 blocker. antagonism; cells given NPY, then isoproterenol. inhibition, % at 3.6 µM. 1,200 tested, 28% active. AID 1255, 2008
Of the large screens only hits and unclear results are named; the others gave an inactive call (follow-up assays come after a bar, where shown). Rule as the data show it, unless noted: active = inhibition above about 17%; inactive = the rest.

C=CCNC(=O)/C(=C/c1cccc([N+](=O)[O-])c1)NC(=O)c1ccco1	none (no result: NPY Y2 blocker)
NNC(=O)c1ccc(CSc2n[nH]c(=O)[nH]c2=O)cc1	none (no result: NPY Y2 blocker, NPY Y1 blocker)
CC(C)c1ccc(/C=C/c2ccc(=O)n(C)n2)cc1	none (no result: NPY Y2 blocker)
Cc1nc(-c2cccc(NS(=O)(=O)c3ccc4ccccc4c3)c2)cs1	NPY Y1 blocker 32.2 | NPY1 antag conf inactive | NPY2 antag ctr inactive
Cc1cc(C(=O)N/N=C(\CCC(=O)O)c2cccs2)c2ccccc2n1	NPY Y1 blocker 34.6 (no result: NPY Y2 blocker) | NPY1 antag conf inactive | NPY2 antag ctr inactive
C/C(=N\Nc1nc2ccccc2[nH]1)c1cc2ccccc2o1	NPY Y1 blocker 33.1 | NPY1 antag conf inactive | NPY2 antag ctr 17.4
Cc1ccc(NC(=O)c2cc(N3C(=O)C4CC=CCC4C3=O)ccc2N2CCCCC2)cc1 (configuration not stated)	none
CCOc1ccc(OCc2ccc(C(=O)N3CCOCC3)cc2)cc1	none
CN(C)c1ccc(/C=C/c2cccc[n+]2[O-])cc1	none (no result: NPY Y2 blocker, NPY Y1 blocker)
COC(=O)c1ccc(CSc2nc3c(c(=O)n2-c2ccc(F)cc2)SCC3)o1	NPY Y1 blocker 21.4 | NPY1 antag conf inactive | NPY2 antag ctr inactive
CC1(C)C(CSc2nc3ccccc3[nH]2)C1(Cl)Cl (configuration not stated)	NPY Y1 blocker 91.8 (no result: NPY Y2 blocker) | NPY1 antag conf 90.0 | NPY2 antag ctr 110.4
O=C(c1nc2ccccn2c1CN1CCCC(OCc2ccccc2)C1)N1CCCC1 (configuration not stated)	NPY Y1 blocker 23.7 (no result: NPY Y2 blocker) | NPY1 antag conf inactive | NPY2 antag ctr inactive
CCc1ccc(NC(=O)CSc2nc3ccccc3c(=O)n2CCCN2CCC(C)CC2)cc1	NPY Y1 blocker 37.6 (no result: NPY Y2 blocker) | NPY1 antag conf 47.4 | NPY2 antag ctr 50.6
CSc1sc(C(=O)N(C)C)c2c1S(=O)(=O)N(C)c1ccccc1-2	none (no result: NPY Y2 blocker, NPY Y1 blocker)
Cc1ccc(CNC(=O)Cc2noc3ccccc23)cc1	none (no result: NPY Y2 blocker)
CCCCC(=O)Nc1ccccc1N1CCN(c2ccccc2)CC1	NPY Y1 blocker 23.5 (no result: NPY Y2 blocker) | NPY1 antag conf inactive | NPY2 antag ctr 29.6
COc1cc(C2NC(=O)NC(C)=C2[N+](=O)[O-])cc(OC)c1OC (configuration not stated)	none (no result: NPY Y2 blocker, NPY Y1 blocker)
COc1cccc(NC(=O)c2ccccc2-c2nc(-c3ccccc3)no2)c1	NPY Y1 blocker 26.1 | NPY1 antag conf inactive | NPY2 antag ctr inactive
COc1ccc(N2CCN(C(=O)CSc3nnc(NC(=O)C4CC4)s3)CC2)cc1	none (no result: NPY Y2 blocker)
CC(Oc1ccc(F)cc1)C(=O)Nc1ccc2ccccc2c1 (configuration not stated)	NPY Y1 blocker 40.6 | NPY1 antag conf inactive | NPY2 antag ctr inactive
COc1ccc(C)cc1NC(=O)C1CC(=O)N(Cc2ccco2)C1 (configuration not stated)	none
CCOC(=O)C1(CCCc2ccccc2)CCN(C2CCSCC2)CC1	NPY Y1 blocker 51.5 (no result: NPY Y2 blocker) | NPY1 antag conf 29.1 | NPY2 antag ctr inactive
Cc1cccc(Oc2sc(C(=O)c3ccccc3)c(N)c2C#N)c1C	NPY Y1 blocker 24.4 | NPY1 antag conf inactive | NPY2 antag ctr inactive
CCCCn1c(SCC(=O)NC(C)CC)nc2ccc(N3CCOCC3)cc2c1=O (configuration not stated)	NPY Y1 blocker 23.3 | NPY1 antag conf inactive | NPY2 antag ctr inactive
N#Cc1cccc(C#N)c1Oc1ccc(S(=O)(=O)Nc2ccc(Cl)cc2)cc1	none (no result: NPY Y2 blocker, NPY Y1 blocker)
CCn1c(=O)cc(SCC(=O)N2CCN(c3ccccc3F)CC2)c2ccccc21	NPY Y1 blocker 24.0 | NPY1 antag conf inactive | NPY2 antag ctr inactive
COC(=O)c1ccc(CN2CCN(CCc3ccccc3)C(CCO)C2)cc1 (configuration not stated)	none (no result: NPY Y2 blocker)
Cc1ccc(-n2cccn2)c(CN2CCCC(C(=O)c3ccc4c(c3)OCO4)C2)c1 (configuration not stated)	NPY Y1 blocker 27.6 (no result: NPY Y2 blocker) | NPY1 antag conf 24.1 | NPY2 antag ctr 28.4
CCc1ccc(OCCn2cccn2)cc1	none (no result: NPY Y2 blocker)
COc1cccc(NC(=O)c2ccccc2-c2nc(-c3ccc(F)cc3)no2)c1	NPY Y1 blocker 21.9 | NPY1 antag conf inactive | NPY2 antag ctr inactive
O=C(c1cnc2c(c1)COc1ccc(Cl)cc1-2)c1ccccc1O	NPY Y1 blocker 22.0 | NPY1 antag conf inactive | NPY2 antag ctr inactive
NC(=O)CC(NC(=O)c1ccc(Br)cc1)c1ccc(N2CCC(Br)CC2)c([N+](=O)[O-])c1 (configuration not stated)	none (no result: NPY-Y2 PAM-ag, NPY Y2 blocker, NPY1 pot ag, NPY Y1 blocker)
COc1ccc2nc(SC(C(=O)c3ccccc3)c3ccccc3)nc(C)c2c1 (configuration not stated)	NPY Y1 blocker 39.5 | NPY1 antag conf 26.7 | NPY2 antag ctr 35.0
CCCn1nc(NS(C)(=O)=O)c2cc3cccc(C)c3nc21	NPY Y1 blocker 27.1 | NPY1 antag conf inactive | NPY2 antag ctr inactive
O=C(Nc1ccc2c(c1)OCO2)C1CCN(C(=O)c2ccc(Br)cc2)CC1	NPY Y1 blocker 33.0 (no result: NPY Y2 blocker) | NPY1 antag conf inactive | NPY2 antag ctr inactive
COc1ccc(N2CC(C(=O)Nc3cc(C)ccn3)CC2=O)cc1 (configuration not stated)	none (no result: NPY Y2 blocker, NPY Y1 blocker)
CCn1c(C(=O)OC)cc2c1ccn2-c1ccc(F)cc1	NPY Y1 blocker 27.2 | NPY1 antag conf inactive | NPY2 antag ctr inactive
CCOC(=O)C1(CCc2ccccc2)CCN(C(=O)C(C)n2cncn2)CC1 (configuration not stated)	none (no result: NPY Y2 blocker)
c1ccc(CN2CCN(c3nc(-c4ccccc4)nc(-n4ccnc4)n3)CC2)cc1	NPY Y1 blocker 40.4 | NPY1 antag conf 24.2 | NPY2 antag ctr 22.7
COc1ccc(CNCC(O)(c2ccc(F)cc2)c2ccc(F)cc2)cc1	NPY Y1 blocker 32.3 (no result: NPY Y2 blocker) | NPY1 antag conf inactive | NPY2 antag ctr inactive
CCCCCC(=O)Nc1ccccc1N1CCOCC1	none
COc1ccc(CCNC(=S)Nc2ccc(OC)cc2)cc1	none
CCOC(=O)c1c(CSc2cccs2)n(C)c2cc(Br)c(O)c(CN(C)C)c12	NPY Y1 blocker 59.4 (no result: NPY Y2 blocker) | NPY1 antag conf 51.2 | NPY2 antag ctr 47.8
CCOC(=O)c1c(NC(=O)CSc2nc3cc(Cl)ccc3c(=O)n2Cc2ccco2)sc(C(=O)N(C)C)c1C	none

Bioassay records as filed in PubChem BioAssay.
